Legend:
[1] = Cytotoxicity against mouse B16-4A5 cells assessed as cell viability at 100 uM after 70 hrs by WST-8 assay
[2] = Inhibition of melanogenesis in mouse B16-4A5 cells at 30 uM after 72 hrs by spectrophotometry; format: functional; conditions: B16-4A5, 72 h
[3] = Inhibition of melanogenesis in mouse B16-4A5 cells at 10 uM after 72 hrs by spectrophotometry; format: functional; conditions: B16-4A5, 72 h
[4] = Inhibition of melanogenesis in mouse B16-4A5 cells at 1 uM after 72 hrs by spectrophotometry; format: functional; conditions: B16-4A5, 72 h
[5] = Inhibition of melanogenesis in mouse B16-4A5 cells at 3 uM after 72 hrs by spectrophotometry; format: functional; conditions: B16-4A5, 72 h
[6] = Inhibition of melanogenesis in mouse B16-4A5 cells at 100 uM after 72 hrs by spectrophotometry; format: functional; conditions: B16-4A5, 72 h
[7] = Inhibition of melanogenesis in mouse B16-4A5 cells after 72 hrs by spectrophotometry; format: functional, cell-based
[8] = Antimelanogenic activity in mouse B16-4A5 cells assessed as inhibition of TRP1 mRNA expression at 10 uM after 72 hrs by RT-PCR analysis relative to beta-actin mRNA; format: functional
How it was run: (§1)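 B16 melanoma 4A5 cells seeded at 1.0 × 10^5 cells/well in 6-well plates, cultured 24 h, then exposed to test compound plus theophylline 1 mM for 72 h. Total RNA extracted; cDNA from 1 µg RNA; SYBR Green real-time PCR (95 °C 2 min; 40 cycles 95/58/72 °C, 30 s each) with gene-specific primers; relative quantification normalized to β-actin mRNA.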

[9] = molecular target: T1, Tyrosinase (Agaricus bisporus) (UniProt O42713); assay: Inhibition of mushroom tyrosinase at 100 uM
T1 sequence (whole entry): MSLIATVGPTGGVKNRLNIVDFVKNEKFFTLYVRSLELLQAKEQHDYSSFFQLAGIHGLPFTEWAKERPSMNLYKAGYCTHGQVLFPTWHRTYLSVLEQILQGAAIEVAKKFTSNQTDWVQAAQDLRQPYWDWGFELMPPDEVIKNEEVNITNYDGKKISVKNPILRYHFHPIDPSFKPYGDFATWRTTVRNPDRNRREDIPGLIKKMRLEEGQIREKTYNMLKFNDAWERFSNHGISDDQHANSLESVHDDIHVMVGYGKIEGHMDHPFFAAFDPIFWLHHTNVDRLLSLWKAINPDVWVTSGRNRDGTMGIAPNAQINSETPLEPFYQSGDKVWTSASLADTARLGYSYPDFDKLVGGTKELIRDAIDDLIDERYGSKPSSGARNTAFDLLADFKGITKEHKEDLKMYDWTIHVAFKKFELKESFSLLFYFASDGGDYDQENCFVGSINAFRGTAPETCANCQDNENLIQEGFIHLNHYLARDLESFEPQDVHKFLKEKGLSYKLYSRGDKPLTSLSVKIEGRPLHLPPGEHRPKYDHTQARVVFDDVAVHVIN
How it was run: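 Enzyme mix: 70 µL L-DOPA (2.5 mM in phosphate buffer) as substrate plus 20 µL test solution (DMSO, final 0.1%). Reaction started with 120 µL mushroom tyrosinase (80.5 units/mL), run 5 min at 25 °C. Dopaquinone measured by absorbance at 405 nm (reference 655 nm). Inhibition % = (A−B)/A × 100 versus vehicle.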

[10] = Antimelanogenic activity in mouse B16-4A5 cells assessed as inhibition of TRP2 mRNA expression at 30 uM after 72 hrs by RT-PCR analysis relative to beta-actin mRNA; format: functional; how it was run: as §1
[11] = Antimelanogenic activity in mouse B16-4A5 cells assessed as inhibition of tyrosinase mRNA expression at 10 uM after 72 hrs by RT-PCR analysis relative to beta-actin mRNA; format: functional; how it was run: as §1
[12] = Antimelanogenic activity in mouse B16-4A5 cells assessed as inhibition of TRP1 mRNA expression at 3 uM after 72 hrs by RT-PCR analysis relative to beta-actin mRNA; format: functional; how it was run: as §1
[13] = Antimelanogenic activity in mouse B16-4A5 cells assessed as inhibition of TRP1 mRNA expression at 30 uM after 72 hrs by RT-PCR analysis relative to beta-actin mRNA; format: functional; how it was run: as §1
[14] = Antimelanogenic activity in mouse B16-4A5 cells assessed as inhibition of tyrosinase mRNA expression at 30 uM after 72 hrs by RT-PCR analysis relative to beta-actin mRNA; format: functional; how it was run: as §1
[15] = Antimelanogenic activity in mouse B16-4A5 cells assessed as inhibition of tyrosinase mRNA expression at 3 uM after 72 hrs by RT-PCR analysis relative to beta-actin mRNA; format: functional; how it was run: as §1
[16] = Antimelanogenic activity in mouse B16-4A5 cells assessed as inhibition of TRP2 mRNA expression at 10 uM after 72 hrs by RT-PCR analysis relative to beta-actin mRNA; format: functional; how it was run: as §1
[17] = Antimelanogenic activity in mouse B16-4A5 cells assessed as inhibition of TRP2 mRNA expression at 3 uM after 72 hrs by RT-PCR analysis relative to beta-actin mRNA; format: functional; how it was run: as §1

SMILES | viability at 70 h, 100 µM [1] | inhibition at 30 µM [2] | inhibition at 10 µM [3] | inhibition at 1 µM [4] | inhibition at 3 µM [5] | inhibition at 100 µM [6] | IC50 [7] | fold change (FC) [8] | inhibition [9] | fold change (FC) [10] | fold change (FC) [11] | fold change (FC) [12] | fold change (FC) [13] | fold change (FC) [14] | fold change (FC) [15] | fold change (FC) [16] | fold change (FC) [17]
c1ccc2c(c1)CCNC2 [1,2,3,4-TETRAHYDROISOQUINOLINE] | 46% | 2.8% | -54.2% | -12.6% | -41.5% | 26.1% |  |  |  |  |  |  |  |  |  |  | 
COc1cc2c3c(c1OC)-c1ccccc1C[C@H]3NCC2 | 82% | 17.6% | 12.1% | 5.8% | 16.2% | 91.9% | 62.9 µM |  |  |  |  |  |  |  |  |  | 
COc1cc2c3c(c1OC)C1(C=CC(=O)C=C1)C[C@H]3N(C)CC2 [PRONUCIFERINE] | 82% | 40.3% | 18.3% | 4% | 16.8% | 66.4% | 47.9 µM |  |  |  |  |  |  |  |  |  | 
COc1cc2c3c(c1OC)-c1ccccc1C[C@H]3[N+](C)([O-])CC2 (some centres not stated) | 82% | 33.7% | -0.1% | -4.8% | -3.2% | 88.4% | 43 µM |  |  |  |  |  |  |  |  |  | 
COc1cc2c3c(c1OC)-c1ccccc1C[C@H]3N(C)CC2 [NUCIFERINE] | 46% | 72.3% | 32.1% | 11.5% | 16.5% | 89.3% | 15.8 µM | 0.74 | < 3% | 0.65 | 0.64 | 0.76 | 0.36 | 0.38 | 0.61 | 0.71 | 1.11
COc1c(O)cc2c3c1-c1ccccc1C[C@@H]3NCC2 [ASIMILOBINE] |  | 39.7% | 12.1% | 7.4% | -7.4% | 36.2% | > 100 µM |  |  |  |  |  |  |  |  |  | 
COc1c(O)cc2c3c1-c1ccccc1C[C@H]3NCC2 [ASIMILOBINE] | 46% |  |  |  |  |  |  |  |  |  |  |  |  |  |  |  | 
COc1cc2c3c(c1)-c1ccccc1CC3N(C)CC2 (configuration not stated) |  | 82.5% | 76% | 39.1% | 54.7% |  | 2 µM |  |  |  |  |  |  |  |  |  | 
COc1c(O)cc2c3c1-c1ccccc1C[C@H]3N(C)CC2 | 82% | 70.6% | 37.9% | 15.4% | 19.7% | 90.5% | 14.5 µM | 0.72 | < 3% | 0.88 | 0.76 | 0.79 | 0.49 | 0.53 | 0.65 | 0.96 | 1.1
COc1c(O)cc2c3c(cc4ccccc4c13)N(C)CC2 | 46% | 87.4% | 37.6% | 10.9% | 13.2% | 78.7% | 13.3 µM |  |  |  |  |  |  |  |  |  | 
CN1CCc2ccccc2C1Cc1ccccc1 (configuration not stated) | 77% | 51.8% | 59.7% | 24.5% | 40.5% | 75.4% | 5 µM |  |  |  |  |  |  |  |  |  | 
OC[C@H]1O[C@@H](Oc2ccc(O)cc2)[C@H](O)[C@@H](O)[C@@H]1O [ARBUTIN] |  | 20.4% | 10.6% |  |  | 38.1% | 174 µM |  |  |  |  |  |  |  |  |  | 
COc1cc2c3c(c1O)-c1ccccc1C[C@H]3N(C)CC2 | 39.7% | 65.9% | 27.3% | -2.6% | 11.1% |  | 19.3 µM |  |  |  |  |  |  |  |  |  | 
CN1CCc2ccccc2C1 | 82% | 16.5% | 9.4% | 10.6% | 9.7% | 15.9% |  |  |  |  |  |  |  |  |  |  | 
COc1cc2c(cc1OC)C(Cc1ccc(O)cc1)N(C)CC2 (racemic) | 82% | 50.4% | 34% | 7.5% | 18.2% | 80.3% | 25.6 µM |  |  |  |  |  |  |  |  |  | 
COc1cc2ccnc3c2c(c1OC)-c1ccccc1C3=O [LYSICAMINE] | 22.5% | 65.3% | -1.5% | 4.8% | 8.7% |  |  |  |  |  |  |  |  |  |  |  | 
COc1cc2c3c(cc4ccccc4c3c1OC)N(C)CC2 [DEHYDRONUCIFERINE] | 77% | 8% | 11.8% | 14.5% | 4.8% | 78.4% | 85 µM |  |  |  |  |  |  |  |  |  | 

— ChEMBL document CHEMBL2311321, “Alkaloid constituents from flower buds and leaves of sacred lotus (Nelumbo nucifera, Nymphaeaceae) with melanogenesis inhibitory activity in B16 melanoma cells” (Bioorg Med Chem, 2013)
